Results gathered from unrelated publications.
Compare with care: the assays were run in different laboratories.
Organism: Mycobacterium tuberculosis
Observed: microbial growth

With NNC(=O)c1ccncc1 the MIC was 0.22 µM (THP-1; H37RV).
The MIC of O=C1CC[C@@H]2CN(Cc3ccccc3)CC[C@@]23OC[C@H](C2CC2)N13 is reported as 37 µM (H37RV).
Cc1ccc2nc(C)c(C(=O)NCc3ccc(S(F)(F)(F)(F)F)cc3)n2c1 has an MIC of 0.014 µM (H37RV; 5 days).
Cc1ccc(NC(=O)c2ccccc2)cc1Nc1nccn1-c1cc(NC2CCCC2)ncn1 gave an MIC of greater than 20 µM (W4).
The MIC of O=C1C(=NNc2nc(-c3ccccc3)cs2)C(N=Cc2ccc(O)c(O)c2)=NN1c1ccccc1 is reported as 3.12 µg/mL (resazurin; H37RV).
The MIC of Nc1ncnc2c1ncn2[C@@H]1O[C@H](COS(N)(=O)=O)[C@@H](O)[C@H]1O is reported as 0.16 µg/mL (H37RV).
For CC1(C)S[C@@H]2[C@H](NC(=O)[C@H](N)c3ccccc3)C(=O)N2[C@H]1C(=O)O, the MIC was 64 µg/mL (resazurin; H37RA; 14 days).
For C=C[C@@H](O)C#CC#C[C@@H](O)/C=C\CCCCCCC, the MIC was 6 µg/mL (resazurin; ATCC35801 ERDMAN; 7 days).
For Cc1ccc(C)n1-c1ccc(-c2nnc(-c3ccc(N(C)C)cc3)[nH]2)cc1, the MIC was 16 µg/mL (broth dilution; H37RV; 21 days).
With Cc1c(Cc2ccc(C(C)(C)C)cc2)c(=O)n2c([nH]c3ccccc32)c1C#N the MIC was 1 µg/mL (broth dilution; H37RV).
The MIC of CC(C)=CCCC(C)CC1CC(=O)c2ccc(O)cc2O1 (stereo not drawn) is reported as 100 µg/mL (broth dilution; H37RV).
The MIC of Cc1ccc(C)n1-c1ccc(-c2nnc(-c3ccc(O)cc3)[nH]2)cc1 is reported as 16 µg/mL (broth dilution; H37RV; 21 days).
For CO[C@H]1/C=C/O[C@@]2(C)Oc3c(C)c(O)c4c(O)c(c(/C=N/N5CCN(C)CC5)c(O)c4c3C2=O)NC(=O)/C(C)=C\C=C\[C@H](C)[C@H](O)[C@@H](C)[C@@H](O)[C@@H](C)[C@H](OC(C)=O)[C@@H]1C, the MIC was 0.03 µg/mL (ATCC27294 H37RV; 7 days).
The MIC of CCCC1CCC2(CC1)SCC(=O)N2NC(=O)c1[nH]c2ccc(Cl)cc2c1-c1ccccc1 (stereo not drawn) is reported as 31 µM (ATCC27294 H37RV).
The MIC of CCOC(=O)c1nnn(-c2cccc(NC(=O)Nc3ccc(Cl)c(Cl)c3)c2)c1C is reported as 16 µg/mL (ATCC27294 H37RV; 7 days).
O=C1C(=NNc2nc(-c3ccccc3)cs2)C(N=Cc2ccc([N+](=O)[O-])cc2)=NN1c1ccccc1 gave an MIC of 25 µg/mL (resazurin; H37RV).
CC[C@@H](CO)NCCN[C@@H](CC)CO has an MIC of 1 µg/mL (resazurin; H37RA; 14 days).
With COC(=O)c1cc(-c2cccc(NC(=O)Nc3ccc(F)cc3)c2)on1 the MIC was 0.5 µg/mL (ATCC27294 H37RV; 7 days).
With Cc1c(Cc2ccc(Cl)c(Cl)c2)c(=O)n2c([nH]c3ccccc32)c1C#N the MIC was 0.5 µg/mL (broth dilution; H37RV).
For COc1ccc2cc(-c3nc(C(C)(C)C)[nH]c3-c3ccnc(N)c3)ccc2c1, the MIC was 5.4 µM (ATCC27294 H37RV).
The MIC of O=C(C1CCCN(S(=O)(=O)c2ccc([N+](=O)[O-])cc2)C1)N1CCN(C(c2ccc(F)cc2)c2ccc(F)cc2)CC1 (stereo not drawn) is reported as greater than 25 µg/mL (ATCC27294 H37RV).
COC(=O)c1cc(-c2cccc(NC(=O)Nc3ccc(C)cc3)c2)on1 gave an MIC of 0.5 µg/mL (ATCC27294 H37RV; 7 days).
The MIC of Cc1cn2c(C(=O)NCc3ccc(S(F)(F)(F)(F)F)cc3)c(C)nc2s1 is reported as 0.078 µM (resazurin; H37RV).
For CCCCCCC/C=C\[C@H](O)C#CC#C[C@@H](O)CC, the MIC was 49.5 µg/mL (resazurin; ATCC35801 ERDMAN; 7 days).
CC[C@H]1OC(=O)[C@H](C)[C@@H](O[C@H]2C[C@@](C)(OC)[C@@H](O)[C@H](C)O2)[C@H](C)[C@@H](O[C@@H]2O[C@H](C)C[C@H](N(C)C)[C@H]2O)[C@](C)(OC)C[C@@H](C)C(=O)[C@H](C)[C@@H](O)[C@]1(C)O gave an MIC of 8 µg/mL (resazurin; H37RA; 14 days).
The MIC of C[C@@H]1CN2c3c(cc4c(N5CC[C@@H](O)C5)noc4c3F)CC3(C(=O)NC(=O)NC3=O)[C@H]2[C@H](C)N1C#N is reported as 7.8 µM (H37RV).
COc1ccc2cc1Oc1cc(ccc1OC)CCC(N[C@H]1CCCc3ccccc31)CCCC2 (stereo partly drawn) has an MIC of greater than 100 µg/mL (broth dilution; H37RV).
NNC(=O)c1ccncc1 has an MIC of 0.05 µg/mL (ATCC27294 H37RV).
CO[C@H]1/C=C/O[C@@]2(C)Oc3c(C)c(O)c4c(O)c(c(/C=N/N5CCN(C)CC5)c(O)c4c3C2=O)NC(=O)/C(C)=C\C=C\[C@H](C)[C@H](O)[C@@H](C)[C@@H](O)[C@@H](C)[C@H](OC(C)=O)[C@@H]1C gave an MIC of 0.012 µM (H37RV; 5 days).
For COC(=O)c1cc(-c2cccc(NC(=O)Nc3ccccc3OC)c2)on1, the MIC was 0.5 µg/mL (ATCC27294 H37RV; 7 days).
O=[N+]([O-])c1ccc(/C(O)=C/C(=S)S)cc1 has an MIC of 7.8 µg/mL (H37RA).
For CC1SC2(CCCC2)N(NC(=O)c2[nH]c3ccc(Cl)cc3c2-c2ccccc2)C1=O (stereo not drawn), the MIC was 250 µM (ATCC27294 H37RV).
With O=C1C(=NNc2nc(-c3ccccc3)cs2)C(N=Cc2ccccc2O)=NN1c1ccccc1 the MIC was 25 µg/mL (resazurin; H37RV).
The MIC of COC(=O)c1cc(-c2cccc(NC(=O)Nc3cccc(Cl)c3)c2)on1 is reported as 0.5 µg/mL (ATCC27294 H37RV; 7 days).
N#Cc1cc(C(F)(F)F)cc2c(=O)nc(N3CCN(CC4CC4)CC3)sc12 has an MIC of greater than 2 µM (resazurin; H37RV).
For COc1cccc(C=NC2=NN(c3ccccc3)C(=O)C2=NNc2nc(-c3ccccc3)cs2)c1, the MIC was 12.5 µg/mL (resazurin; H37RV).
The MIC of CO[C@@H]1[C@@H](OC(N)=O)[C@@H](O)[C@H](Oc2ccc3c(O)c(NC(=O)c4ccc(O)c(CC=C(C)C)c4)c(=O)oc3c2C)OC1(C)C is reported as 8 µg/mL (resazurin; H37RA; 14 days).
COC(=O)c1cc(-c2cccc(NC(=O)Nc3cc(Cl)ccc3Cl)c2)on1 gave an MIC of 2 µg/mL (ATCC27294 H37RV; 7 days).
CCC1CCC2(CC1)SCC(=O)N2NC(=O)c1[nH]c2ccc(Cl)cc2c1-c1ccccc1 (stereo not drawn) has an MIC of 250 µM (ATCC27294 H37RV).
COC(=O)c1cc(-c2cccc(NC(=O)Nc3cc(OC)ccc3OC)c2)on1 gave an MIC of 0.5 µg/mL (ATCC27294 H37RV; 7 days).
O=[N+]([O-])c1cn2c(n1)OC[C@@H](OCc1ccc(N3CCCCC3)cc1)C2 has an MIC of 0.4 to 0.8 µg/mL (H37RV).
For Cc1ccc(C)n1-c1ccc(-c2nnc(S)s2)cc1, the MIC was 1 µg/mL (broth dilution; H37RV; 21 days).
[H]/N=C(/N)N[C@H]1[C@H](O)[C@@H](O)[C@H](O[C@@H]2O[C@@H](C)[C@](O)(C=O)[C@H]2O[C@@H]2O[C@@H](CO)[C@H](O)[C@@H](O)[C@@H]2NC)[C@@H](N/C(N)=N\[H])[C@@H]1O gave an MIC of 1.5 µM (H37RV; 5 days).
CC1CCC2(CC1)SCC(=O)N2NC(=O)c1[nH]c2ccc(Cl)cc2c1-c1ccccc1 (stereo not drawn) gave an MIC of 31 µM (ATCC27294 H37RV).
With Cc1cc(N)c2ccccc2[n+]1CCCCCCCCCC[n+]1c(C)cc(N)c2ccccc21 the MIC was 1.2 µg/mL (broth dilution).
NNC(=O)c1ccncc1 gave an MIC of 0.8 µM (resazurin; H37RV).
For Cc1ccc(C)n1-c1ccc(-c2nnc(-c3c(Cl)cccc3Cl)[nH]2)cc1, the MIC was 8 µg/mL (broth dilution; H37RV; 21 days).
The MIC of N#Cc1cc(C(F)(F)F)cc2c(=O)nc(N3CCN(CC4CCOC4)CC3)sc12 (stereo not drawn) is reported as 1.9 µM (resazurin; H37RV).
O=C1C(=NNc2nc(-c3ccccc3)cs2)C(N=Cc2ccc(O)cc2O)=NN1c1ccccc1 has an MIC of 6.25 µg/mL (resazurin; H37RV).
COc1nc2ccc(Br)cc2cc1[C@@H](c1ccccc1)[C@@](O)(CCN(C)C)c1cccc2ccccc12 has an MIC of 0.17 µM (resazurin; H37RV; 7 days).
CC(C)=CCC/C(C)=C/COCCOC1C2CC3CC(C2)CC1C3 (stereo not drawn) has an MIC of 50 µg/mL.
